An excerpt weighted towards active compounds, which were near 3.8% of everything screened.
NPY-Y2 PAM-ag: human NPY-Y2 potentiation or agonism, primary screen. activation, % at 3.6 µM. hit rate 0.45% among 220,000. P49146. cells expressing NPY-Y2, potentiator/agonist read-out. AID 1359; in the data active = activation above about 27%;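 also: cells stimulated with NPY near EC25 plus isoproterenol at EC100; 0% = vehicle plus submaximal agonist and 100% = vehicle plus saturating agonist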
Target sequence (P49146 whole entry, looked up): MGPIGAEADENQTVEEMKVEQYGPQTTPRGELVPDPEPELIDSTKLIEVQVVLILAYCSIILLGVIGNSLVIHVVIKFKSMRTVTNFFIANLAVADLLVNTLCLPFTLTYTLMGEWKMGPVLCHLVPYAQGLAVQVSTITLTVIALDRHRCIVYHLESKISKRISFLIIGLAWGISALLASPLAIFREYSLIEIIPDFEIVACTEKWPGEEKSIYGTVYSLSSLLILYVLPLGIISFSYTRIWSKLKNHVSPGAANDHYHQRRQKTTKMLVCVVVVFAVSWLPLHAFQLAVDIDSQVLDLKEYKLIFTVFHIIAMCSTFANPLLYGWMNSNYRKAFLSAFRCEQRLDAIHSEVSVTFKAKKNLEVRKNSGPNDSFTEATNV
RAM network inh: yeast RAM network inhibition; S. cerevisiae dse1pr::URA3 reporter, 5-FOA growth OD615, 2 d; analog-sensitive cbk1-as2 kinase mutant strain; inhibition, % at 50 µM; hit rate 1.8% among 190,000; AID 868;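 active = inhibition above a set limit, 3 SD over mean compound inhibition, cut at about 8.4% in these data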;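 also: 0% = DMSO-only wells with no growth and 100% = 10 µM 1-NA-PP1 full growth; inhibition rescues growth on 5-FOA so higher OD means more RAM inhibition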
INS promoter inh: TRM-6 insulin promoter activity inhibition. TRM-6 cells, insulin promoter-eGFP reporter, imaging; reporter expression induced with tamoxifen. hit rate 0.9% among 130,000. AID 1273. inhibition, % at 2 µM;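 active = inhibition above the mean plus 3 SD, with well images judged a real hit on visual review, cut at about 60% in these data, passing the limit was not always enough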
NPY-Y1 PAM-ag: potentiates or activates human NPY-Y1 receptor; P25929; NPY-Y1 expressing cells, potentiator/agonist activation; activation, % at 3.6 µM; hit rate 0.37% among 220,000; in the data active = activation above about 33%, passing the limit was not always enough;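 also: cells stimulated with NPY at EC10 then isoproterenol at EC100; 0% = low agonist plus stimulus and 100% = saturating agonist plus stimulus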
Target sequence (P25929 whole entry, looked up): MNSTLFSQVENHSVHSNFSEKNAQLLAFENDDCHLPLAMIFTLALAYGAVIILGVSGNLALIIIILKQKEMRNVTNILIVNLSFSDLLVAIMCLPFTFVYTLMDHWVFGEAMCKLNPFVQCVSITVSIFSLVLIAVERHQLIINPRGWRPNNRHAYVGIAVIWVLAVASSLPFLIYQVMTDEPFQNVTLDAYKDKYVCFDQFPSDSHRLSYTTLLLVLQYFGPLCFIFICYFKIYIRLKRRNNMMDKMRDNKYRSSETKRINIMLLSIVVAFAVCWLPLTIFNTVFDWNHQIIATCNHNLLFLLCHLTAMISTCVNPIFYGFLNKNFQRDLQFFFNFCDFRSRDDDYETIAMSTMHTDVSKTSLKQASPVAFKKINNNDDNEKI
NPY-Y2 antag: NPY-Y2 (human) receptor antagonism. P49146. NPY-Y2 expressing cells, antagonist mode. inhibition, % at 2.7 µM. hit rate 0.99% among 140,000; in the data active = inhibition above about 17%;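 also: 0% = vehicle with agonist challenge and 100% = reference antagonist with challenge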
NPY Y1 blocker: NPY-Y1 (human) receptor antagonism | HEK293-CNG Y1 cells, membrane potential fluorescence; NPY at EC95, then isoproterenol | inhibition, % at 3.6 µM | hit rate 1% among 200,000;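 active = inhibition above the campaign mean inhibition of all tested compounds plus 3 SD, cut at about 20% in these data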;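 also: 0% = DMSO wells given NPY plus isoproterenol and 100% = isoproterenol alone without NPY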
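Material: Y1- and CNG-channel-expressing HEK293 cells / Probe or stimulus: NPY 25 nM then isoproterenol 1 µM plus Ro 20-1724 25 µM / Doses: 3.6 µM single dose, DMSO 0.4% / Schedule: compound incubation 1 h at room temperature, readout 45 min post-stimulation / Signal: membrane potential fluorescence / Benchmarks: isoproterenol-only wells as full block versus NPY-plus-isoproterenol wells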
NPY-Y2 confirm: human NPY-Y2 potentiation or agonism, confirmation; shares compounds with NPY-Y2 PAM-ag; cell-based NPY-Y2 potentiator/agonist assay; activation, % at 3.6 µM; hit rate 20% among 450; in the data active = activation above about 33%
NPY-Y1 counter: counter-screen for NPY-Y2 potentiators or agonists: NPY-Y1 potentiators or agonists. shares compounds with NPY-Y2 PAM-ag. Y1 HEK293-CNG cells, membrane potential fluorescence. activation, % at 3.6 µM. hit rate 20% among 450; in the data active = activation above about 45%;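 also: cells stimulated with submaximal NPY then isoproterenol with phosphodiesterase inhibitor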
NPY-Y1 agonist 2: activates human NPY-Y1, counter-screen for NPY-Y2 potentiators; shares compounds with NPY-Y2 PAM-ag; HEK293 Y1-CNGC, membrane potential fluorescence, agonism; activation, % at 3.6 µM; hit rate 37% among 450;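 active = activation above the mean of DMSO-only control wells plus 3 SD, cut at about 18% in these data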;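 also: cells stimulated with 1 µM isoproterenol plus the PDE inhibitor Ro 20-1724; 0% = isoproterenol with DMSO and no NPY and 100% = 40 nM NPY; Y1 agonists lower the membrane potential dye signal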
CNGC inh: counter-screen for NPY-Y2 potentiators: inhibitors of CNG channel activity. shares compounds with NPY-Y2 PAM-ag. HEK293-CNG parental, isoproterenol cAMP, membrane potential fluorescence. inhibition, % at 3.6 µM. hit rate 32% among 450;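 active = inhibition above the control-well mean plus 3 SD of those wells, cut at about 22% in these data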;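 also: 0% = DMSO with isoproterenol and 100% = DMSO without isoproterenol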
Y2 agonist ctr: counter-screen for NPY-Y2 potentiators: agonists of human NPY-Y2; shares compounds with NPY-Y2 PAM-ag; HEK293 Y2/CNGC cells, membrane potential fluorescence, agonist mode; activation, % at 3.6 µM; hit rate 56% among 450;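 active = activation above the mean of solvent-only control wells plus 3 SD, cut at about 10% in these data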;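 also: cells stimulated by isoproterenol with no NPY added so direct agonism is tested; 0% = DMSO with isoproterenol alone and 100% = NPY at EC100 plus isoproterenol; agonism lowers probe fluorescence through less cAMP and CNG channel opening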
Active calls of the source: *; nt = not tested or not shown.

SMILES	NPY-Y2 PAM-ag	RAM network inh	INS promoter inh	NPY-Y1 PAM-ag	NPY-Y2 antag	NPY Y1 blocker	NPY-Y2 confirm	NPY-Y1 counter	NPY-Y1 agonist 2	CNGC inh	Y2 agonist ctr
N#Cc1ccsc1NC(=O)c1ccc(Cl)c([N+](=O)[O-])c1	50.7*	nt	nt	-7.8	nt	nt	-8.3	-44.1	-33.0	-15.2	9.6
CC(CS(=O)(=O)c1ccccc1[N+](=O)[O-])N1CCOCC1 (stereo not given)	5.4	2.4	11.1	5.7	nt	-3.7	nt	nt	nt	nt	nt
Cc1nc(-c2cn[nH]c2)c2cc(C)oc2n1	107.2*	0.9	18.2	10.9	-1.5	-1.1	-8.0	0.2	-12.2	2.9	-9.8
NS(=O)(=O)c1ccc(CCNC(=O)/C=C/c2cccc([N+](=O)[O-])c2)cc1	-5.8	3.5	nt	10.1	nt	-0.2	nt	nt	nt	nt	nt
COC(=O)CN1C(=S)N(c2ccc(Cl)cc2)C(=O)C1CC(=O)Nc1ccc(Cl)cc1 (stereo not given)	54.7*	4.3	nt	48.2	1.6	-11.2	48.8*	71.6*	67.5*	59.8*	66.9*
O=S(=O)(Nc1ncccn1)c1ccc(NC(=S)Nc2ccccc2Cl)cc1	9.3	nt	nt	12.9	nt	nt	nt	nt	nt	nt	nt
O=c1[nH]cc(COCC(F)CCl)c(=O)[nH]1 (stereo not given)	93.1*	nt	nt	-5.6	nt	nt	-3.1	2.4	2.8	10.0	7.4
C=CCn1c(SCC(=O)Nc2cc(C)on2)nc2sc3c(c2c1=O)CCCC3	1.8	5.3	16.4	-10.3	1.6	-0.4	nt	nt	nt	nt	nt
CCCN1C2CCCC1CC(NC(=O)Nc1ccc(C(C)C)cc1)C2 (stereo not given)	34.4*	1.6	20.7	13.5	-0.1	-7.1	22.0	30.1	19.1*	28.2*	24.4*
CCN(CC)c1ccc(NC(=O)/C=C\c2ccccc2Cl)cc1	30.6*	0.9	0.0	41.0	-1.4	-5.5	16.9	25.6	24.7*	27.0*	26.7*
CCC(C(=O)OCC(=O)Nc1ccc(C(N)=O)cc1)c1ccccc1 (stereo not given)	8.3	2.7	nt	-0.5	nt	-1.2	nt	nt	nt	nt	nt
COc1ccc(-n2nnnc2SCC(=O)NCCc2ccccc2)cc1OC	56.4*	0.1	-15.4	13.6	nt	2.8	-1.6	-4.0	-1.4	4.9	16.6*
O=C(Nc1cccnc1)c1ccc(S(=O)(=O)c2ccccc2)cc1	-6.5	-1.5	nt	-12.1	nt	1.3	nt	nt	nt	nt	nt
Cc1ccc2nc(N(CCN(C)C)C(=O)/C=C/c3cccs3)sc2c1	52.0*	-0.9	-10.7	16.8	5.1	5.5	91.0*	107.1*	88.8*	85.7*	97.4*
COc1ccc(Cl)cc1NS(=O)(=O)c1cc(Cl)ccc1OC	33.2*	2.0	30.0	43.4	-2.3	-5.7	24.0	37.8	28.7*	25.6*	31.6*
O=C(O)C1CCN(C(=O)CCc2ccccc2)CC1	14.1	nt	nt	16.9	nt	nt	nt	nt	nt	nt	nt
Cc1cccc(C)c1NS(=O)(=O)c1ccc(NC(=O)c2ccc(Cl)c([N+](=O)[O-])c2)cc1	38.1*	4.1	26.7	28.8	-1.2	-10.7	34.6*	40.9	36.6*	29.0*	42.6*
Cc1ccc(C)c(N2N=C(C(=O)Nc3nccs3)CCC2=O)c1	-10.1	1.3	58.3	-0.9	nt	5.2	nt	nt	nt	nt	nt
COc1ccc(C(c2c(N)[nH]c(=S)[nH]c2=O)c2c(N)[nH]c(=S)[nH]c2=O)cc1	-11.4	nt	nt	-6.9	nt	nt	nt	nt	nt	nt	nt
COc1ccc(Cn2cnc3c(NS(C)(=O)=O)c(C)c(C)cc32)cc1	34.6*	-0.8	-37.5	19.4	6.0	2.0	12.7	27.9	13.0	21.7	20.9*
O=C(CC1C(=O)NCCN1C(=O)Nc1ccc(Cl)cc1)Nc1ccc(F)cc1 (stereo not given)	28.9*	0.1	nt	34.0	nt	-6.5	55.2*	74.9*	57.9*	57.2*	50.4*
COc1cc(NC(=O)c2ccc(F)cc2)c(OC)cc1Cl	-0.2	1.3	-19.1	-35.1	3.4	6.0	nt	nt	nt	nt	nt
CC(CO)Nc1nc(SCc2ccccc2)nc2sc3c(c12)CCC3 (stereo not given)	0.0	0.8	5.7	-20.0	-0.7	9.6	nt	nt	nt	nt	nt
O=[N+]([O-])C(=C1NCCN1)C(Cl)=C(Cl)Cl	1.1	-0.2	nt	16.7	nt	-7.3	nt	nt	nt	nt	nt
CN(C)CCN(C(=O)/C=C/c1cccs1)c1nc2c(F)cc(F)cc2s1	45.7*	-1.0	7.1	29.2	1.5	3.2	94.5*	116.8*	103.8*	90.9*	105.1*
SMILES	NPY-Y2 PAM-ag	RAM network inh	INS promoter inh	NPY-Y1 PAM-ag	NPY-Y2 antag	NPY Y1 blocker	NPY-Y2 confirm	NPY-Y1 counter	NPY-Y1 agonist 2	CNGC inh	Y2 agonist ctr
O=C(CNC(=S)N(Cc1ccccc1)Cc1ccccc1F)NCc1ccccc1	-1.0	7.4	-3.7	5.6	nt	-2.7	nt	nt	nt	nt	nt
COc1ccc(/C(C)=N/NC(=O)c2ccccc2OCc2ccccc2)c(OC)c1	-40.0	0.8	nt	-32.2	nt	14.8	nt	nt	nt	nt	nt
OCCNc1ncnc2c1c(-c1ccccc1)c(-c1ccccc1)n2Cc1ccco1	-3.5	0.8	27.5	1.3	12.7	3.3	nt	nt	nt	nt	nt
Cc1c(N(C(=O)c2ccccn2)C2(C(=O)NC3CCCCC3)CCCCC2)c(=O)n(-c2ccccc2)n1C	4.2	2.3	-26.7	5.6	nt	3.9	nt	nt	nt	nt	nt
CCCN1Cc2cccc(C(=O)N3CCN(c4ccccc4)CC3)c2C1=O	38.0*	1.2	-6.7	3.5	2.5	1.8	-5.3	5.1	-15.4	-3.7	9.0
COC(=O)CN1C(=S)N(c2ccc(Cl)cc2)C(=O)C1CC(=O)Nc1ccc(F)cc1 (stereo not given)	30.1*	-0.1	nt	31.8	-4.0	-8.0	32.8	57.6*	43.0*	46.4*	37.9*
COc1ccc(NC(=O)c2c(OC)cccc2OC)c(OC)c1	27.9*	-0.1	30.2	1.3	-0.6	-0.3	8.6	9.6	14.4	12.6	17.4*
CC(=O)c1cnn(-c2ccccc2)c1C	3.2	0.3	36.4	6.0	nt	0.3	nt	nt	nt	nt	nt
O=C1CS/C(=N/N=C\c2ccn[nH]2)N1	-14.5	nt	nt	-2.9	nt	nt	nt	nt	nt	nt	nt
CCOC(=O)N1CCc2c(sc(NC(=O)CN(CC)CC)c2C#N)C1	-0.9	nt	nt	14.8	nt	nt	nt	nt	nt	nt	nt
O=C(NCCc1cccc(Cl)c1)c1ccc(Cl)c([N+](=O)[O-])c1	35.0*	2.0	nt	27.0	4.3	3.5	20.2	31.7	21.9*	27.3*	25.5*
N#C/C(=C(/O)c1cccc(F)c1)c1nc2ccccc2s1	103.4*	nt	nt	10.6	nt	nt	-2.3	-13.8	-14.6	-9.1	4.3

Compound activity deposited in PubChem BioAssay by several laboratories.
